Measurements: ChEMBL document CHEMBL1909563, “Anti-inflammatory triterpenoid saponins from the stem bark of Kalopanax pictus” (J Nat Prod, 2011)
Active and inactive are the calls of the source. The calls are words filed in the database; no cut-off is given here.

Tests used:
Assay type in all cases: cell-based
[1] = Inhibition of TNF-alpha-induced NFkappaB activation in human HepG2 cells after 1 hr by luciferase reporter assay; details: HepG2, 1 h
How it was run: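 HepG2 cells seeded at 1.5 × 10^5 per well, grown 24 h, then transiently transfected with NF-kB-responsive firefly luciferase reporter (minimal CMV promoter, tandem NF-kB response elements). Pretreated 1 h with DMSO vehicle or compound, then 10 ng/mL TNFα for 1 h; cells lysed, luciferin added, luminescence read.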

HepG2 [2] = test: Inhibition of NF-kappaB-induced iNOS mRNA expression in TNF-alpha-stimulated human HepG2 cells after 1 hr by RT-PCR analysis
How it was run: (§1)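 HepG2 cells stimulated with TNFα alone or with compound at 0.1, 1 and 10 μM; COX-2 and iNOS mRNA measured against β-actin housekeeping control. Mean ± SD (n = 6); significance versus TNFα-stimulated cells by Dunnett's multiple comparison test (p < 0.05, p < 0.01).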

HepG2 [3] = test: Inhibition of NF-kappaB-induced COX2 mRNA expression in TNF-alpha-stimulated human HepG2 cells after 1 hr by RT-PCR analysis; how it was run: as §1
HepG2 [4] = test: Cytotoxicity against human HepG2 cells by MTT assay
HepG2 [5] = test: Inhibition of NF-kappaB-induced iNOS mRNA expression in TNF-alpha-stimulated human HepG2 cells at 0.1 to 10 uM after 1 hr by RT-PCR analysis; how it was run: as §1
HepG2 [6] = test: Inhibition of NF-kappaB-induced COX2 mRNA expression in TNF-alpha-stimulated human HepG2 cells at 0.1 to 10 uM after 1 hr by RT-PCR analysis; how it was run: as §1

| IC50 [1] [µM] | Structure (SMILES) | inhibition (HepG2 [2]) | inhibition (HepG2 [3]) | Activity (HepG2 [4]) | inhibition (HepG2 [5]) | inhibition (HepG2 [6]) |
| --- | --- | --- | --- | --- | --- | --- |
| 0.8 | C[C@@H]1O[C@@H](O[C@H]2[C@H](O[C@H]3CC[C@@]4(C)[C@@H](CC[C@]5(C)[C@@H]4CC=C4[C@@H]6CC(C)(C)CC[C@]6(C(=O)O[C@@H]6O[C@H](CO[C@@H]7O[C@H](CO)[C@@H](O[C@@H]8O[C@@H](C)[C@H](O)[C@@H](O)[C@H]8O)[C@H](O)[C@H]7O)[C@@H](O)[C@H](O)[C@H]6O)CC[C@]45C)[C@]3(C)CO)OC[C@H](O)[C@@H]2O)[C@H](O)[C@H](O)[C@H]1O [KALOPANAXSAPONIN B] | Dose-dependent effect | Dose-dependent effect | Non-toxic |  |  |
| 8.9 | CC(=O)O[C@@H]1[C@@H](OC(C)=O)[C@H](O[C@H]2CC[C@@]3(C)[C@@H](CC[C@]4(C)[C@@H]3CC=C3[C@@H]5CC(C)(C)CC[C@]5(C(=O)O[C@@H]5O[C@H](CO[C@@H]6O[C@H](CO)[C@@H](O[C@@H]7O[C@@H](C)[C@H](O)[C@@H](O)[C@H]7O)[C@H](O)[C@H]6O)[C@@H](O)[C@H](O)[C@H]5O)CC[C@]34C)[C@]2(C)CO)OC[C@@H]1O | Dose-dependent effect | Dose-dependent effect | Non-toxic |  |  |
| 9.3 | CC(=O)O[C@@H]1[C@@H](O)[C@H](O[C@H]2CC[C@@]3(C)[C@@H](CC[C@]4(C)[C@@H]3CC=C3[C@@H]5CC(C)(C)CC[C@]5(C(=O)O[C@@H]5O[C@H](CO[C@@H]6O[C@H](CO)[C@@H](O[C@@H]7O[C@@H](C)[C@H](O)[C@@H](O)[C@H]7O)[C@H](O)[C@H]6O)[C@@H](O)[C@H](O)[C@H]5O)CC[C@]34C)[C@]2(C)CO)OC[C@@H]1OC(C)=O | Dose-dependent effect | Dose-dependent effect | Non-toxic |  |  |
| 16.4 | CC1(C)CC[C@]2(C(=O)O[C@@H]3O[C@H](CO)[C@@H](O)[C@H](O)[C@H]3O)CC[C@]3(C)C(=CC[C@@H]4[C@@]5(C)CC[C@H](O)[C@@](C)(CO)[C@@H]5[C@H](O)C[C@]43C)[C@@H]2C1 | Dose-dependent effect | Dose-dependent effect | Non-toxic |  |  |
| 1.4 | CC1(C)CC[C@]2(C(=O)O)CC[C@]3(C)C(=CC[C@@H]4[C@@]5(C)CC[C@H](O)[C@@](C)(CO)[C@@H]5[C@H](O)C[C@]43C)[C@@H]2C1 | Dose-dependent effect | Dose-dependent effect | Non-toxic |  |  |
| 0.6 | C[C@@H]1O[C@@H](O[C@H]2[C@H](O)[C@@H](O)[C@H](OC[C@H]3O[C@@H](OC(=O)[C@]45CCC(C)(C)C[C@H]4C4=CC[C@@H]6[C@@]7(C)CC[C@H](O[C@@H]8OC[C@H](O)[C@H](O)[C@H]8O[C@@H]8O[C@@H](C)[C@H](O)[C@@H](O[C@@H]9OC[C@@H](O)[C@H](O)[C@H]9O)[C@H]8O)[C@@](C)(CO)[C@@H]7CC[C@@]6(C)[C@]4(C)CC5)[C@H](O)[C@@H](O)[C@@H]3O)O[C@@H]2CO)[C@H](O)[C@H](O)[C@H]1O [SIEBOLDIANOSIDE A] | Dose-dependent effect | Dose-dependent effect | Non-toxic |  |  |
| 6.2 | CC1(C)CC[C@]2(C(=O)O[C@@H]3O[C@H](CO[C@@H]4O[C@H](CO)[C@@H](O)[C@H](O)[C@H]4O)[C@@H](O)[C@H](O)[C@H]3O)CC[C@]3(C)C(=CC[C@@H]4[C@@]5(C)CC[C@H](O)[C@@](C)(CO)[C@@H]5CC[C@]43C)[C@@H]2C1 [DIPSACUSSAPONIN A] | Dose-dependent effect | Dose-dependent effect | Non-toxic |  |  |
| 3.9 | C[C@@H]1O[C@@H](O[C@H]2[C@H](O[C@H]3CC[C@@]4(C)[C@@H](CC[C@]5(C)[C@@H]4CC=C4[C@@H]6CC(C)(C)CC[C@]6(C(=O)O[C@@H]6O[C@H](CO[C@@H]7O[C@H](CO)[C@@H](O[C@@H]8O[C@@H](C)[C@H](O)[C@@H](O)[C@H]8O)[C@H](O)[C@H]7O)[C@@H](O)[C@H](O)[C@H]6O)CC[C@]45C)[C@]3(C)CO)OC[C@H](O)[C@@H]2O[C@@H]2O[C@H](CO)[C@@H](O)[C@H](O)[C@H]2O)[C@H](O)[C@H](O)[C@H]1O [KALOPANAXSAPONIN C] | Dose-dependent effect | Dose-dependent effect | Non-toxic |  |  |
| 9.1 | CC1(C)CC[C@]2(C(=O)O[C@@H]3O[C@H](CO)[C@@H](O)[C@H](O)[C@H]3O)CC[C@]3(C)C(=CC[C@@H]4[C@@]5(C)CC[C@H](O)[C@@](C)(CO)[C@@H]5CC[C@]43C)[C@@H]2C1 | Dose-dependent effect | Dose-dependent effect | Non-toxic |  |  |
| 9.2 | C[C@@H]1O[C@@H](O[C@H]2[C@H](O)[C@@H](O)[C@H](OC[C@H]3O[C@@H](OC(=O)[C@]45CCC(C)(C)C[C@H]4C4=CC[C@@H]6[C@@]7(C)CC[C@H](O[C@@H]8OC[C@H](O)[C@H](O)[C@H]8O)[C@@](C)(CO)[C@@H]7CC[C@@]6(C)[C@]4(C)CC5)[C@H](O)[C@@H](O)[C@@H]3O)O[C@@H]2CO)[C@H](O)[C@H](O)[C@H]1O [CAULOSIDE D] | Dose-dependent effect | Dose-dependent effect | Non-toxic |  |  |
| 9.4 | COC(=O)CC[C@]1(C)[C@H]2CC=C3[C@@H]4C[C@](C)(CO)CC[C@]4(C(=O)O)CC[C@@]3(C)[C@]2(C)CC[C@H]1C(C)(O)CO (some centres not stated) | Dose-dependent effect | Dose-dependent effect | Non-toxic |  |  |
| > 20 | CC1(C)CC[C@]2(C(=O)O)CC[C@]3(C)C(=CC[C@@H]4[C@@]5(C)CC[C@H](O)[C@@](C)(CO)[C@@H]5CC[C@]43C)[C@@H]2C1 [HEDERAGENIN] |  |  |  | inactive | inactive |
| > 20 | C[C@@]1(CO)CC[C@]2(C(=O)O)CC[C@]3(C)C(=CC[C@@H]4[C@@]5(C)CC[C@H](O)[C@@](C)(CO)[C@@H]5CC[C@]43C)[C@@H]2C1 [NIPPONOGENIN E] |  |  |  |  |  |
| 6.5 | C[C@@]1(CO)CC[C@]2(C(=O)O)[C@H](O)C[C@]3(C)C(=CC[C@@H]4[C@@]5(C)CCC(=O)[C@@](C)(CO)[C@@H]5CC[C@]43C)[C@@H]2C1 | Dose-dependent effect | Dose-dependent effect | Non-toxic |  |  |

| Structure (SMILES) | IC50 [1] [µM] | inhibition (HepG2 [2]) | inhibition (HepG2 [3]) | Activity (HepG2 [4]) | inhibition (HepG2 [5]) | inhibition (HepG2 [6]) |
| --- | --- | --- | --- | --- | --- | --- |
| O=C(O)c1cc(/N=N/c2ccc(S(=O)(=O)Nc3ccccn3)cc2)ccc1O [SULFASALAZINE] | 0.9 |  |  |  |  |  |
| C[C@@H]1O[C@@H](O[C@H]2[C@H](O[C@H]3CC[C@@]4(C)[C@@H](CC[C@]5(C)[C@@H]4CC=C4[C@@H]6CC(C)(C)CC[C@]6(C(=O)O)CC[C@]45C)[C@]3(C)CO)OC[C@H](O)[C@@H]2O)[C@H](O)[C@H](O)[C@H]1O [ALPHA-HEDERIN] | 5.5 | Dose-dependent effect | Dose-dependent effect | Non-toxic |  |  |
